Source: ChEMBL document CHEMBL3232996, “Synthesis and biological evaluation of novel (123)I-labeled 4-(4-iodophenyl)butanoyl-L-prolyl-(2S)-pyrrolidines for imaging prolyl oligopeptidase in vivo” (Eur J Med Chem, 2014)

How the values were obtained:
[1] = Biodistribution in C57Bl/6JRccHsd mouse urine at 2.86 +/- 1.26 MBq, iv measured at 80 mins post dose pretreated with 50 umol/kg, ip prolyl oligopeptidase inhibitor KYP-2047 10 mins before compound dosing by SPECT analysis; assay type: ADME, organism-based; settings: in vivo
How it was run: (§1)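 Organs excised at 5, 20, 40, 80 or 160 min and radioactivity gamma-counted as %ID/g (brain also as %ID). Blocking groups received KYP-2047 (50 µmol/kg, 10 mL/kg, 1% DMSO in 0.9% NaCl) i.p. 10 min before tracer. Mean ± SD, n = 2–4 per time point. Blocking compared by two-tailed Student's t test.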

Mus musculus [2] = test: Retention time in C57Bl/6JRccHsd mouse plasma at 3.6 MBq, iv measured at 20 mins by HPLC analysis; assay type: ADME, organism-based
How it was run: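 Male mice given 3.6 MBq i.v.; cardiac plasma deproteinized with acetonitrile, supernatant run on C18 radio-HPLC gradient, 0.65 min fractions gamma-counted, activity expressed as cpm/total cpm.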

Brain [3] = test: Biodistribution in C57Bl/6JRccHsd mouse brain at 2.86 +/- 1.26 MBq, iv measured at 80 mins post dose pretreated with 50 umol/kg, ip prolyl oligopeptidase inhibitor KYP-2047 10 mins before compound dosing by SPECT analysis; assay type: ADME, organism-based; settings: in vivo; how it was run: as §1
Blood [4] = test: Biodistribution in C57Bl/6JRccHsd mouse blood at 2.86 +/- 1.26 MBq, iv measured at 20 mins by SPECT analysis; assay type: ADME, organism-based; settings: in vivo; how it was run: as §1
Brain [5] = test: Biodistribution in C57Bl/6JRccHsd mouse brain at 2.86 +/- 1.26 MBq, iv measured at 5 mins by SPECT analysis; assay type: ADME, organism-based; settings: in vivo; how it was run: as §1
[6] = Drug uptake in iv dosed C57Bl/6JRccHsd mouse blood cells measured at 20 mins; assay type: ADME, organism-based; settings: in vivo
How it was run: (§2)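 Mice got tracer i.v., some after i.p. KYP-2047 (50 µmol/kg) 10 min before. Cardiac blood was collected at 20, 40, 80 or 160 min and spun 5 min at 2000 g into cells and plasma. Plasma was precipitated with acetonitrile and pellet and supernatant were gamma-counted. Activity in cells, protein-bound and free plasma is given as % of total blood activity, n = 3.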

Muscle tissue = test: Biodistribution in C57Bl/6JRccHsd mouse muscle at 2.86 +/- 1.26 MBq, iv measured at 80 mins post dose pretreated with 50 umol/kg, ip prolyl oligopeptidase inhibitor KYP-2047 10 mins before compound dosing by SPECT analysis; assay type: ADME, organism-based; settings: in vivo; how it was run: as §1
Heart = test: Biodistribution in C57Bl/6JRccHsd mouse heart at 2.86 +/- 1.26 MBq, iv measured at 80 mins by SPECT analysis; assay type: ADME, organism-based; settings: in vivo; how it was run: as §1
[7] = Octanol-phosphate buffer partition coefficient, log P of the compound by shake-flask method; assay type: physicochemical
How it was run: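 Tracer (700 kBq, in 1% DMSO/0.9% NaCl) shaken 3 min between n-octanol and 0.02 M phosphate buffer pH 7.4; octanol phase split into four tubes, re-extracted with equal buffer 10 min, centrifuged 5 min at 1000 g; log of octanol/buffer cpm per mL ratio, mean ± SD of four replicates.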

[8] = Plasma protein binding in iv dosed C57Bl/6JRccHsd mouse measured at 40 mins; assay type: ADME, organism-based; settings: read-out: PPB (converted)
How it was run: (§3)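 Male mice given 3.6 MBq tracer i.v. via lateral tail vein; blocking groups got POP inhibitor i.p. (50 µmol/kg, 10 mL/kg, 1% DMSO in 0.9% NaCl) 10 min before. Heparinized cardiac blood on ice, gamma-counted, spun 5 min at 2000 g; plasma counted, precipitated with 1.5 volumes acetonitrile, respun; cell-bound, protein-bound and free fractions expressed as % of blood activity; n = 3.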

[9] = Plasma protein binding in human at 2.5 MBq/ml after 2 hrs by HPLC analysis; assay type: ADME, cell-free; settings: read-out: PPB (converted)
[10] = Biodistribution in left brain hemisphere of iv dosed C57BL/6JRccHsd mouse LPS-induced acute neuroinflammation model dosed 24 hrs after LPS challenge and measured at 80 mins post dose; assay type: ADME, organism-based; settings: read-out: Drug uptake
How it was run: (§4)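 Male mice under isoflurane got a stereotaxic LPS injection (E. coli 055:B5) into the left striatum, with buprenorphine 0.1 mg/kg s.c. for post-operative pain. The right hemisphere served as intact control. Tracer was given i.v. 24 h later. Left and right hemisphere and whole-brain radioactivity were measured 80 min post injection as %ID/g or %ID, n = 3.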

[11] = Fraction unbound in iv dosed C57Bl/6JRccHsd mouse plasma measured at 40 mins; assay type: ADME, organism-based; how it was run: as §3
[12] = Drug uptake in iv dosed C57Bl/6JRccHsd mouse blood cells measured at 80 mins; assay type: ADME, organism-based; settings: in vivo; how it was run: as §2
[13] = Fraction unbound in iv dosed C57Bl/6JRccHsd mouse plasma measured at 160 mins; assay type: ADME, organism-based; how it was run: as §2
[14] = Plasma protein binding in iv dosed C57Bl/6JRccHsd mouse measured at 80 mins; assay type: ADME, organism-based; settings: in vivo; how it was run: as §3
Mus musculus [15] = test: Biodistribution in C57Bl/6JRccHsd mouse testis at 2.86 +/- 1.26 MBq, iv measured at 80 mins by SPECT analysis; assay type: ADME, organism-based; settings: in vivo; how it was run: as §1
Mus musculus [16] = test: Drug metabolism in C57Bl/6JRccHsd mouse plasma assessed as retention time of radioactive metabolite at 3.6 MBq, iv measured at 20 mins by HPLC analysis; assay type: ADME, organism-based
How it was run: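 Male mice received 3.6 MBq tracer via tail vein. Cardiac blood was taken on heparin and centrifuged. Plasma was deproteinized with acetonitrile (1.5× plasma volume) and the supernatant run on reverse-phase C18 gradient HPLC. Fractions of 0.65 min were gamma-counted. Metabolite retention time was read from the 20 min sample.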

[17] = Fraction unbound in iv dosed C57Bl/6JRccHsd mouse plasma measured at 80 mins; assay type: ADME, organism-based; how it was run: as §3
Liver = test: Biodistribution in C57Bl/6JRccHsd mouse liver at 2.86 +/- 1.26 MBq, iv measured at 80 mins post dose pretreated with 50 umol/kg, ip prolyl oligopeptidase inhibitor KYP-2047 10 mins before compound dosing by SPECT analysis; assay type: ADME, organism-based; settings: in vivo; how it was run: as §1
Kidney = test: Biodistribution in C57Bl/6JRccHsd mouse kidney at 2.86 +/- 1.26 MBq, iv measured at 80 mins post dose pretreated with 50 umol/kg, ip prolyl oligopeptidase inhibitor KYP-2047 10 mins before compound dosing by SPECT analysis; assay type: ADME, organism-based; settings: in vivo; how it was run: as §1
[18] = Plasma protein binding in iv dosed C57Bl/6JRccHsd mouse measured at 20 mins post dose pretreated with 50 umol/kg, ip prolyl oligopeptidase inhibitor KYP-2047 10 mins before compound dosing by SPECT analysis; assay type: ADME, organism-based; settings: in vivo; how it was run: as §3
Blood [19] = test: Biodistribution in C57Bl/6JRccHsd mouse blood at 2.86 +/- 1.26 MBq, iv measured at 80 mins by SPECT analysis; assay type: ADME, organism-based; settings: in vivo; how it was run: as §1
[20] = Biodistribution in right brain hemisphere of iv dosed C57BL/6JRccHsd mouse dosed 24 hrs after LPS challenge and measured at 80 mins post dose; assay type: ADME, organism-based; settings: read-out: Drug uptake; how it was run: as §4
Blood [21] = test: Biodistribution in C57Bl/6JRccHsd mouse blood at 2.86 +/- 1.26 MBq, iv measured at 20 mins post dose pretreated with 50 umol/kg, ip prolyl oligopeptidase inhibitor KYP-2047 10 mins before compound dosing by SPECT analysis; assay type: ADME, organism-based; settings: in vivo; how it was run: as §1
[22] = Fraction unbound in iv dosed C57Bl/6JRccHsd mouse plasma measured at 160 mins post dose pretreated with 50 umol/kg, ip prolyl oligopeptidase inhibitor KYP-2047 10 mins before compound dosing by SPECT analysis; assay type: ADME, organism-based; how it was run: as §2

With `N#C[C@@H]1CCCN1C(=O)[C@@H]1CCCN1C(=O)CCCc1ccc([123I])cc1` the Drug uptake [1] was 45.24 % ID/g, the Retention_time (Mus musculus [2]) was 7.15 min and the Drug uptake (Brain [3]) was 0.08 % ID/g. It also gave a Drug uptake (Blood [4]) of 8.5 % ID/g, a Drug uptake (Brain [5]) of 0.43 %ID and a Drug uptake [6] of 95%. The Drug uptake (Muscle tissue) was 0.59 % ID/g, the Drug uptake (Heart) was 12.2 % ID/g and the logP [7] was 2.37. The fraction unbound at 40 min [8] was 0.98, the fraction unbound at 2 h, 2.5 MBq/ml [9] was 0.937 and the tissue uptake at 80 min [10] was 1.34 %ID/g. The fraction unbound at 40 min [11] was 0.08, the Drug uptake [12] was 84% and the fraction unbound at 160 min [13] was 0.26. It also gave a PPB [14] of 1%, a Drug uptake (Mus musculus [15]) of 0.55 % ID/g and a Retention_time (Mus musculus [16]) of 4 min. For the same compound, the fraction unbound at 80 min [17] was 0.15, the Drug uptake (Liver) was 5.05 % ID/g and the Drug uptake (Kidney) was 4.73 % ID/g. The PPB [18] was 0%, the Drug uptake (Blood [19]) was 2.1 % ID/g and the tissue uptake at 80 min [20] was 1.09 %ID/g. It also gave a Drug uptake (Blood [21]) of 10.9 % ID/g and a fraction unbound at 160 min [22] of 0.58.
